What all share (type): functional
In assay [1] the test system is Escherichia coli. Kind of assay: Antibacterial activity against Escherichia coli NCIB 86 after 24 hrs by agar well diffusion method. In short, it runs like this: (§1)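 Agar well diffusion. Clinical isolates were first checked for viability, then grown in nutrient broth for 8 h at 37 °C. About 0.2 ml of broth culture was mixed into 18 ml molten diagnostic sensitivity test agar cooled to 45 °C and poured into plates. Compounds in DMSO went into bored wells, with streptomycin as reference. Plates stood 1 h for diffusion, then were incubated upright at 37 °C for 24 h. Clear inhibition zones were read in mm.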
A general note: Agar diffusion results depend on both activity and mobility in agar.

Assay [2] relates to Bacillus cereus. As to the kind of experiment: Antibacterial activity against Bacillus cereus NCIB 6349 after 24 hrs by agar well diffusion method. In short, it runs like this:
as §1

Assay [3] has as its system Candida albicans. As to the kind of experiment: Antifungal activity against Candida albicans after 3 days by agar well diffusion method.
Assay [4] concerns Klebsiella pneumoniae. Kind of assay: Antibacterial activity against Klebsiella pneumoniae NCIB 418 after 24 hrs by agar well diffusion method. In short, it runs like this: as §1
Assay [5] relates to Bacillus subtilis. As to the kind of experiment: Antibacterial activity against Bacillus subtilis NCIB 3610 after 24 hrs by agar well diffusion method. In short, it runs like this: as §1
Assay [6] deals with Bacillus cereus. As to the kind of experiment: Antibacterial activity against Bacillus cereus NCIB 6349 after 72 hrs. The conditions noted are these: NCIB 6349, 72 h. In short, it runs like this: (§2)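 MIC by the Russell and Furr method, run on selected Gram-positive and Gram-negative strains. Once the agar had set and its surface had dried, nutrient agar plates were streaked with overnight broth cultures. They were incubated at 37 °C for up to 72 h and scored for presence or absence of growth.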

In assay [7] the test system is Geobacillus stearothermophilus. As to the kind of experiment: Antibacterial activity against Bacillus stearothermophilus NCIB 8222 after 24 hrs by agar well diffusion method. In short, it runs like this: as §1
Assay [8] relates to Geobacillus stearothermophilus. Kind of assay: Antibacterial activity against Bacillus stearothermophilus NCIB 8222 after 72 hrs. The conditions noted are these: NCIB 8222, 72 h. The method, boiled down: as §2
The test system of assay [9] is Escherichia coli. As to the kind of experiment: Antibacterial activity against Escherichia coli NCIB 86 after 72 hrs. In short, it runs like this:
as §2

Assay [10] has as its system Bacillus anthracis. Kind of assay: Antibacterial activity against Bacillus anthracis after 72 hrs.
In assay [11] the test system is Bacillus subtilis. As to the kind of experiment: Antibacterial activity against Bacillus subtilis NCIB 3610 after 72 hrs. The conditions noted are these: NCIB 3610, 72 h. In short, it runs like this:
as §2

Assay [12] relates to Bacillus anthracis. Kind of assay: Antibacterial activity against Bacillus anthracis after 24 hrs by agar well diffusion method.
In assay [13] the test system is Pseudomonas aeruginosa. As to the kind of experiment: Antibacterial activity against Pseudomonas aeruginosa NCIB 950 after 24 hrs by agar well diffusion method. In short, it runs like this:
as §1

Assay [14] deals with Shigella dysenteriae. As to the kind of experiment: Antibacterial activity against Shigella dysenteriae after 72 hrs. In short, it runs like this:
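MIC by agar dilution: compound-containing nutrient agar was set and surface-dried, then streaked with overnight broth culture of the clinical isolate. Incubated at 37 °C for up to 72 h and scored for presence or absence of growth. Streptomycin was the reference.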

Assay [15] has as its system Staphylococcus aureus. As to the kind of experiment: Antibacterial activity against Staphylococcus aureus NCIB 8588 after 72 hrs. In short, it runs like this:
as §2

Assay [16] deals with Klebsiella pneumoniae. As to the kind of experiment: Antibacterial activity against Klebsiella pneumoniae NCIB 418 after 72 hrs. In short, it runs like this:
as §2

Assay [17] relates to Shigella dysenteriae. Kind of assay: Antibacterial activity against Shigella dysenteriae after 24 hrs by agar well diffusion method.
The subject of assay [18] is Staphylococcus aureus. As to the kind of experiment: Antibacterial activity against Staphylococcus aureus NCIB 8588 after 24 hrs by agar well diffusion method. The method, boiled down: as §1
Assay [19] concerns Pseudomonas fluorescens. As to the kind of experiment: Antibacterial activity against Pseudomonas fluorescens NCIB 3756 after 24 hrs by agar well diffusion method. In short, it runs like this:
as §1

≈ marks a conversion by molar mass, not a printed value. Calls of active or inactive are those of the source. The rule behind the calls is not given here.

Consider `C/C(=N\Nc1nc2ccccc2[nH]c1=O)c1cc2cc(Br)ccc2oc1=O`, for which the “inhibition zone (IZ)” value in assay [1] was 18 mm; in assay [2], 15 mm; in [3], 21 mm; in assay [4], 18 mm; in [5], 30 mm; in assay [7], 29 mm. The “inhibition zone (IZ)” value stood at 16 mm in assay [12]; 0 mm in assay [13]; 0 mm in assay [17]; 14 mm in [18]; 0 mm in assay [19]. The minimal inhibitory concentration (MIC) in assay [6] came out at 62.5 µg/mL (≈ 147 µM); in assay [8] it was 7.8 µg/mL (≈ 18.3 µM); in [9] (NCIB 86, 72 h), 62.5 µg/mL (≈ 147 µM); in assay [10], 62.5 µg/mL (≈ 147 µM); in assay [11], 7.8 µg/mL (≈ 18.3 µM); in [15] (NCIB 8588, 72 h), 62.5 µg/mL (≈ 147 µM). Further, the MIC in [16] (NCIB 418, 72 h) turned out to be 62.5 µg/mL (≈ 147 µM). The MIC entry in assay [14] was “inactive”.
With `CN[C@@H]1[C@H](O[C@H]2[C@H](O[C@H]3[C@H](O)[C@@H](O)[C@H](N=C(N)N)[C@@H](O)[C@@H]3N=C(N)N)O[C@@H](C)[C@]2(O)C=O)O[C@@H](CO)[C@H](O)[C@H]1O` [STREPTOMYCIN], the “inhibition zone (IZ)” value was found to be 0 mm in [1]; 28 mm in [2]; 0 mm in assay [4]; 20 mm in assay [5]; 23 mm in assay [7]; 18 mm in assay [12]. The “inhibition zone (IZ)” value in [13] was determined as 0 mm; in [17], 22 mm; in assay [18] it was 21 mm; in [19] it was 30 mm. In addition, the “inhibition zone (IZ)” value in assay [3] is “inactive”. The minimum inhibitory concentration (MIC) in assay [6] stood at 7.8 µg/mL (≈ 13.4 µM); in [8] it was 7.8 µg/mL (≈ 13.4 µM); in assay [10], 31.3 µg/mL (≈ 53.8 µM); in assay [11], 15.6 µg/mL (≈ 26.8 µM); in [14], 15.6 µg/mL (≈ 26.8 µM); in assay [15] (NCIB 8588, 72 h), 7.8 µg/mL (≈ 13.4 µM). The MIC entry in assay [9] and in assay [16] was “inactive” in each case.
As to `O=c1[nH]c2ccccc2nc1N/N=C1\CCCCC1Br` (stereo not drawn), the “inhibition zone (IZ)” value in assay [1] was 13 mm; in assay [2] it was 28 mm; in assay [3] it was 19 mm; in [4], 12 mm; in assay [5] it was 20 mm; in assay [7], 13 mm. For the same molecule, the “inhibition zone (IZ)” value in assay [12] is given as 19 mm; in assay [13], 0 mm; in assay [17], 15 mm; in assay [18], 13 mm; in assay [19], 0 mm. Also, the MIC was found to be 7.8 µg/mL (≈ 23.3 µM) in assay [6]; 31.3 µg/mL (≈ 93.4 µM) in [8]; 31.3 µg/mL (≈ 93.4 µM) in assay [9] (NCIB 86, 72 h); 15.6 µg/mL (≈ 46.5 µM) in assay [10]; 7.8 µg/mL (≈ 23.3 µM) in assay [11]; 15.6 µg/mL (≈ 46.5 µM) in assay [14]. The MIC in assay [15] (NCIB 8588, 72 h) worked out at 31.3 µg/mL (≈ 93.4 µM); in [16] (NCIB 418, 72 h), 31.3 µg/mL (≈ 93.4 µM).
As for `O=C1Nc2ccc(Cl)cc2/C1=N/Nc1nc2ccccc2[nH]c1=O`, the “inhibition zone (IZ)” value in assay [1] was 19 mm; in [2], 28 mm; in assay [3], 18 mm; in [4], 20 mm; in assay [5], 20 mm; in assay [7], 24 mm. Moreover, the “inhibition zone (IZ)” value in assay [12] turned out to be 20 mm; in assay [13], 0 mm; in assay [17], 10 mm; in [18], 25 mm; in assay [19] it was 0 mm. Also, the MIC in assay [6] stood at 7.8 µg/mL (≈ 23 µM); in assay [8], 7.8 µg/mL (≈ 23 µM); in [9] (NCIB 86, 72 h) it was 15.6 µg/mL (≈ 45.9 µM); in assay [10], 15.6 µg/mL (≈ 45.9 µM); in [11], 15.6 µg/mL (≈ 45.9 µM); in assay [14], 62.5 µg/mL (≈ 184 µM). In addition, the minimal inhibitory concentration (MIC) in assay [15] (NCIB 8588, 72 h) worked out at 7.8 µg/mL (≈ 23 µM); in assay [16] (NCIB 418, 72 h), 7.8 µg/mL (≈ 23 µM).
With `CCC(CC)=NNc1nc2ccccc2[nH]c1=O`, the “inhibition zone (IZ)” value was found to be 15 mm in [1]; 28 mm in assay [2]; 18 mm in [3]; 15 mm in assay [4]; 20 mm in assay [5]; 25 mm in assay [7]. In addition, the “inhibition zone (IZ)” value in assay [12] was 0 mm; in assay [13] it was 0 mm; in [17], 0 mm; in assay [18], 10 mm; in assay [19], 0 mm. In addition, the MIC in assay [6] was found to be 7.8 µg/mL (≈ 31.9 µM); in assay [8] it was 7.8 µg/mL (≈ 31.9 µM); in assay [9] (NCIB 86, 72 h) it was 31.3 µg/mL (≈ 128 µM); in [11], 31.3 µg/mL (≈ 128 µM); in [15] (NCIB 8588, 72 h), 62.5 µg/mL (≈ 256 µM); in [16] (NCIB 418, 72 h), 31.3 µg/mL (≈ 128 µM). For the same molecule, the MIC entry in assay [10] and in assay [14] was “inactive” each time.
As for `NNc1nc2ccccc2[nH]c1=O`, the “inhibition zone (IZ)” value in assay [1] is on record as 25 mm; in [2], 28 mm; in assay [3], 18 mm; in assay [4], 10 mm; in [5], 20 mm; in [7], 15 mm. Moreover, the “inhibition zone (IZ)” value came out at 24 mm in assay [12]; 15 mm in [13]; 22 mm in assay [17]; 24 mm in assay [18]; 0 mm in assay [19]. Also, the minimal inhibitory concentration (MIC) in [6] worked out at 15.6 µg/mL (≈ 88.5 µM); in assay [8] it was 15.6 µg/mL (≈ 88.5 µM); in assay [9] (NCIB 86, 72 h), 15.6 µg/mL (≈ 88.5 µM); in assay [10] it was 15.6 µg/mL (≈ 88.5 µM); in assay [11], 15.6 µg/mL (≈ 88.5 µM); in assay [14], 125 µg/mL (≈ 710 µM). Moreover, the minimum inhibitory concentration (MIC) turned out to be 125 µg/mL (≈ 710 µM) in assay [15] (NCIB 8588, 72 h) and 125 µg/mL (≈ 710 µM) in [16] (NCIB 418, 72 h).
As to `O=c1[nH]c2ccccc2nc1NN=C1CCCC1`, the “inhibition zone (IZ)” value in assay [1] is reported as 17 mm; in assay [2], 20 mm; in assay [3], 29 mm; in assay [4] it was 14 mm; in assay [5], 12 mm; in [7], 14 mm. The “inhibition zone (IZ)” value in assay [12] is listed as 10 mm; in assay [13] it was 0 mm; in assay [17], 12 mm; in [18], 0 mm; in assay [19] it was 10 mm. Moreover, the minimum inhibitory concentration (MIC) in assay [6] was determined as 15.6 µg/mL (≈ 64.4 µM); in assay [8], 62.5 µg/mL (≈ 258 µM); in assay [9] (NCIB 86, 72 h), 31.3 µg/mL (≈ 129 µM); in assay [10] it was 125 µg/mL (≈ 516 µM); in [11] it was 31.3 µg/mL (≈ 129 µM); in assay [14], 62.5 µg/mL (≈ 258 µM). This molecule returned a minimum inhibitory concentration (MIC) in assay [16] (NCIB 418, 72 h) of 15.6 µg/mL (≈ 64.4 µM). Also, in [15], the MIC entry is “inactive”.

By MIC is commonly meant the lowest concentration found to suppress growth.

The record behind these values is ChEMBL document CHEMBL1157693, “Microwave assisted synthesis and antimicrobial activity of 2-quinoxalinone-3-hydrazone derivatives” (2010).
